The target in experiment [1] is Vasopressin V1a receptor (Homo sapiens, UniProt P37288). Kind of experiment: Binding affinity against human vasopressin V1a receptor expressed in CHO cells. Format: cell-based. Summed up:
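Competition binding on membranes of CHO cells expressing the human V1a receptor (2 to 3 µg protein). Each compound was tested at 10^-12 to 10^-6 M against a radioiodinated linear antagonist (45-80 pM). Incubation was 1 h at 30 °C in 50 mM Tris, 5 mM MgCl2, pH 7.4, with 1 mg/mL BSA, in triplicate, then GF/C filtration. Data were fitted by nonlinear least-squares regression.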

For experiment [2], the target named is Vasopressin V1a receptor (Rattus norvegicus, UniProt P30560). Description: Binding affinity against rat vasopressin V1a receptor.
Vasopressin V1a receptor (Rattus norvegicus, UniProt P30560), sequence (P30560 whole entry): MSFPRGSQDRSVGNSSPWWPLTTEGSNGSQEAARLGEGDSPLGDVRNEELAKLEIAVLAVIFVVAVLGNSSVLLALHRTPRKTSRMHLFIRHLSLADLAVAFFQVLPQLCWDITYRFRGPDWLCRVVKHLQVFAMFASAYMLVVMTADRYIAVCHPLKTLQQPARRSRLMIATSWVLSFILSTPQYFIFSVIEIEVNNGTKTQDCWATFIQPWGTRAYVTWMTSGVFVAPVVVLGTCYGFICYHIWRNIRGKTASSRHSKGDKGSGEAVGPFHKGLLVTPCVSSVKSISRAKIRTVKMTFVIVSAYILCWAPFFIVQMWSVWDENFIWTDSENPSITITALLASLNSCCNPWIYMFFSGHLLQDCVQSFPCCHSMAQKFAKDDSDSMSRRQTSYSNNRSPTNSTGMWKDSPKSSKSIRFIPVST

Vasopressin V1a receptor (Homo sapiens, UniProt P37288), sequence (P37288 whole entry): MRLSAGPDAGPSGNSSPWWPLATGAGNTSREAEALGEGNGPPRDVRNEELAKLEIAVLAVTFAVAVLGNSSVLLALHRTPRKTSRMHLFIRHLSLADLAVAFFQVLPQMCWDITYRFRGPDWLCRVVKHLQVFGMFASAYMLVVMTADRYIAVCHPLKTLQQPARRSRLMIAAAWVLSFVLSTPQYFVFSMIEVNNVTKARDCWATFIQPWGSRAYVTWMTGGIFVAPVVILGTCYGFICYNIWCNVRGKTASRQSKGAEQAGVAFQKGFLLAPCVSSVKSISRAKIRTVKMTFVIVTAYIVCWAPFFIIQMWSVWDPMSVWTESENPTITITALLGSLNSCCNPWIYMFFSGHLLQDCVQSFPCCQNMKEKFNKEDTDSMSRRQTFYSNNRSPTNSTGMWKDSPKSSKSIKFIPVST

The Ki is the dissociation constant of the complex between target and ligand, obtained from inhibition or displacement. The low end stands for higher affinity, the high end for lower affinity. Regarding `N=C(N)NCCC[C@H](NC(=O)[C@@H]1CCCN1C(=O)[C@H](CCCNC(=N)N)NC(=O)[C@H](CC(N)=O)NC(=O)[C@H](CCC(N)=O)NC(=O)[C@H](Cc1ccccc1)NC(=O)[C@H](Cc1ccc(C(=O)c2ccccc2)cc1)NC(=O)Cc1ccccc1)C(=O)N[C@@H](Cc1ccc(O)c(I)c1)C(N)=O`, at Vasopressin V1a receptor [1], the affinity corresponds to a Ki of 0.0025 µM.

As for `COc1ccc(C[C@@H](NC(=O)CCCc2ccc(N=[N+]=[N-])cc2)C(=O)N[C@@H](Cc2ccccc2)C(=O)N[C@@H](CCC(N)=O)C(=O)N[C@@H](CC(N)=O)C(=O)N[C@@H](CCCNC(=N)N)C(=O)N2CCC[C@H]2C(=O)N[C@@H](CCCNC(=N)N)C(=O)N[C@@H](Cc2ccc(O)c(I)c2)C(N)=O)cc1`, the Ki at Vasopressin V1a receptor [2] was 0.00018 µM.

`COc1ccc(C[C@@H](NC(=O)c2ccc(C(=O)c3ccccc3)cc2)C(=O)N[C@@H](Cc2ccccc2)C(=O)N[C@@H](CCC(N)=O)C(=O)N[C@@H](CC(N)=O)C(=O)N[C@@H](CCCN=C(N)N)C(=O)N2CCC[C@H]2C(=O)N[C@@H](CCCN=C(N)N)C(=O)N[C@@H](Cc2ccc(O)c(I)c2)C(N)=O)cc1`: the Ki at Vasopressin V1a receptor [1] was determined as 0.018 µM.

For `CC(=O)N[C@@H](Cc1ccc(C(=O)c2ccccc2)cc1)C(=O)N[C@@H](Cc1ccccc1)C(=O)N[C@@H](CCC(N)=O)C(=O)N[C@@H](CC(N)=O)C(=O)N[C@@H](CCCNC(=N)N)C(=O)N1CCC[C@H]1C(=O)N[C@@H](CCCNC(=N)N)C(=O)N[C@@H](Cc1ccc(O)c(I)c1)C(N)=O`, on Vasopressin V1a receptor [1] (cho), the Ki was determined as 1.49 µM.

For `CC(=O)N[C@H](Cc1ccc(C(=O)c2ccccc2)cc1)C(=O)N[C@@H](Cc1ccccc1)C(=O)N[C@@H](CCC(N)=O)C(=O)N[C@@H](CC(N)=O)C(=O)N[C@@H](CCCNC(=N)N)C(=O)N1CCC[C@H]1C(=O)N[C@@H](CCCNC(=N)N)C(=O)N[C@@H](Cc1ccc(O)c(I)c1)C(N)=O`, the inhibitory constant (Ki) at Vasopressin V1a receptor [1] (cho) was 0.024 µM.

`NC(=O)CC[C@H](NC(=O)[C@H](Cc1ccccc1)NC(=O)[C@H](N)Cc1ccc(C(=O)c2ccccc2)cc1)C(=O)N[C@@H](CC(N)=O)C(=O)N[C@@H](CCCN=C(N)N)C(=O)N1CCC[C@H]1C(=O)N[C@@H](CCCN=C(N)N)C(=O)N[C@@H](Cc1ccc(O)c(I)c1)C(N)=O` gave an inhibition constant Ki on Vasopressin V1a receptor [1] (cho) of 0.02 µM.

Consider `COc1ccc(C[C@@H](NC(=O)C(N)Cc2ccc(C(=O)c3ccccc3)cc2)C(=O)N[C@@H](Cc2ccccc2)C(=O)N[C@@H](CCC(N)=O)C(=O)N[C@@H](CC(N)=O)C(=O)N[C@@H](CCCNC(=N)N)C(=O)N2CCC[C@H]2C(=O)N[C@@H](CCCNC(=N)N)C(=O)N[C@@H](Cc2ccc(O)c(I)c2)C(N)=O)cc1` (stereo not given in full), for which the Ki on Vasopressin V1a receptor [1] (cho) was 0.462 µM.

Turning to `COc1ccc(C[C@@H](NC(=O)CNC(=O)c2ccc(C(=O)c3ccccc3)cc2)C(=O)N[C@@H](Cc2ccccc2)C(=O)N[C@@H](CCC(N)=O)C(=O)N[C@@H](CC(N)=O)C(=O)N[C@@H](CCCCN)C(=O)N2CCC[C@H]2C(=O)N[C@@H](CCCNC(=N)N)C(=O)N[C@@H](Cc2ccc(O)c(I)c2)C(N)=O)cc1`, affinity on Vasopressin V1a receptor [1] (cho) was put at a Ki of 0.115 µM.

For `N=C(N)NCCC[C@H](NC(=O)[C@@H]1CCCN1C(=O)[C@H](CCCNC(=N)N)NC(=O)[C@H](CC(N)=O)NC(=O)[C@H](CCC(N)=O)NC(=O)[C@H](Cc1ccccc1)NC(=O)[C@@H](N)Cc1ccc(C(=O)c2ccccc2)cc1)C(=O)N[C@@H](Cc1ccc(O)c(I)c1)C(N)=O`, on Vasopressin V1a receptor [1] (cho), the Ki is 0.148 µM.

Consider `NC(=O)CC[C@H](NC(=O)[C@H](Cc1ccccc1)NC(=O)[C@@H](Cc1ccc(C(=O)c2ccccc2)cc1)NC(=O)Cc1ccccc1)C(=O)N[C@@H](CC(N)=O)C(=O)N[C@@H](CCCN=C(N)N)C(=O)N1CCC[C@H]1C(=O)N[C@@H](CCCN=C(N)N)C(=O)N[C@@H](Cc1ccc(O)c(I)c1)C(N)=O`, for which, at Vasopressin V1a receptor [1], the Ki was found to be 0.0008 µM.

For the origin of these results see ChEMBL document CHEMBL1144425, “Design of benzophenone-containing photoactivatable linear vasopressin antagonists: pharmacological and photoreactive properties” (J Med Chem, 2005).
